Results as given in ChEMBL document CHEMBL4513216, “Probing the Open Global Health Chemical Diversity Library for Multistage-Active Starting Points for Next-Generation Antimalarials” (ACS Infect Dis, 2020).

Experiment: Toxicity liver stage against HepG2, at 10uM
Type: cell-based
Parameters: test concentration 10 uM, cell line HepG2-A16-CD81EGFP
Conditions: human, HepG2-A16-CD81EGFP cells; read-out: INHIBITION
Outline: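 Uninfected HepG2-A16-CD81EGFP cells, 3 × 10^3 per well, 1536-well, plated on prespotted compound at 10 μM final, parasite-free screening media added to match infected plates; puromycin 10 μM positive, DMSO 0.5% negative; run in parallel with 48 h PbLuc assay at 37 °C, 5% CO2; viability by CellTiter-Glo luminescence, normalized to controls.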

| Structure (SMILES) | cytotoxicity at 10 µM [%] |
| --- | --- |
| Cc1c(C)n2c(SCC(=O)N3CCCCC3)nnc2[nH]c1=O | 3.33 |
| COc1ccc2nnc(CCC(=O)Nc3nc4c(s3)CCC4)n2n1 | -4.8 |
| CC(=O)N1C[C@@H](F)[C@@H](OCc2nc3ccc(C#N)cc3[nH]2)C1 | -0.302 |
| COc1cccc(CN2CCCCCC2c2sccc2C)c1O (stereo not given) | 7.18 |
| CC(C)C(=O)N1CCC(C2C(=O)Nc3ccccc32)CC1 (stereo not given) | -1.54 |
| CCN1C(=O)CCCC12CCCN(C(=O)c1occc1C)C2 (stereo not given) | 2.88 |
| Cn1nnc2c1CCN(C(=O)CC1CC1)C2COCCN1CCCC1 (stereo not given) | 17.4 |
| Cn1cnc2c1C(COCC1CC1)CN(C(=O)c1cccs1)C2 (stereo not given) | 7.63 |
| CCc1nnc2sc(-c3cc(C(C)C)n[nH]3)nn12 | -7.37 |
| COc1ccccc1-c1ccnc2nc(N3CCCCC3)[nH]c(=O)c12 | 7.36 |
| Cn1nc(C(=O)NCc2cccs2)c2c1CCS(=O)(=O)C2 | -0.328 |
| CCOc1ccc(N2CCCN=C2NC(=O)c2cccc(Cl)c2)cc1 | -10.1 |
| O=C(Cn1cccn1)N1CCC(c2nnc(-c3ccsc3)o2)CC1 | 6.88 |
| Cc1cncc(C2CCN(Cc3ccncc3)CC2)n1 | -3.08 |
| CCC(=O)N1CCCCC1c1nc(O)c2c(n1)CN(S(=O)(=O)CC)CC2 (stereo not given) | 1.7 |
| CC(=O)N1CCN(c2cc(C)ncn2)CC(CO)C1 (stereo not given) | 2.94 |
| CC(=O)Nc1nc(C2CCN(C(C)C)CC2)cs1 | -3.3 |
| Cc1ccc(C(=O)N2CCC[C@@H]2Cn2nnc3c(O)nc(C)nc32)cc1 | -10.3 |
| Cc1cc(-c2cc(F)ccc2C(=O)O)nc(C2CCCN(C)C2)n1 (stereo not given) | -11.4 |
| Cc1cccc(CN2CCC(c3nnc(-c4scnc4C)o3)CC2)c1 | -3.8 |
| CC(C)NC(=O)N1CCn2c(nnc2C2CCCN2)C1 (stereo not given) | -1.32 |
| CS(=O)(=O)N1CC2(CCCN2Cc2ccc(Cl)cc2)Cc2ccccc21 (stereo not given) | 17 |
| COCC(=O)N1CCN(C(C)C(=O)NC(C)C)CC1 (stereo not given) | 1.06 |
| Cc1noc(CNc2cc3c(cc2Cl)OCCCO3)n1 | -1.49 |
| O=C(NCCCC(=O)N1Cc2ccccc2C1)NCc1ccsc1 | -15 |
| CCN(CC)S(=O)(=O)c1ccc(OC)c(NC(=O)CSC)c1 | -10 |
| CCCN1CCCC1c1nc(Cc2ccc(F)cc2)no1 (stereo not given) | -2.74 |
| Cc1nc(-c2ccco2)ccc1C(=O)NCCN1CCN(C)CC1 | 3.88 |

| Structure (SMILES) | cytotoxicity at 10 µM [%] |
| --- | --- |
| CC(=O)Cn1cc(C#N)c(=O)c2cc(Br)ccc21 | -7.06 |
| CC1CCCN(C(=O)Nc2ccc(F)c(C(N)=O)c2)C1 (stereo not given) | -7.48 |
| Cc1cc(N2CCCC2c2nnc3n2CCCCC3)nc(C)n1 (stereo not given) | 9.59 |
| CS(=O)(=O)NC1CCN(CCc2ccccc2)CC1 | -1.76 |
| CCc1nsc(NC2CC(=O)N(C(C)(C)C)C2)n1 (stereo not given) | 5.6 |
| CN(C)CC1CN(Cc2cc(Cl)cc3cccnc23)CCO1 (stereo not given) | 5.26 |
| COCc1nc(C(=O)N2CCN(Cc3ccsc3)CC2)cs1 | -0.684 |
| Cc1nc(CNC(=O)N2CCCC(c3ncc[nH]3)C2)sc1C (stereo not given) | -0.331 |
| Cc1cc(C)c(CNC(=O)NCc2nnc3n2CCC3)c(=O)[nH]1 | 22.1 |
| Cn1cc(C(O)CNC(=O)Nc2cc(F)ccc2-n2cccn2)cn1 (stereo not given) | 1.01 |
| CSC(CNS(=O)(=O)c1cnn(C)c1)c1cccc(Cl)c1 (stereo not given) | 4.63 |
| Cc1nc(C2CCCN(C(=O)CCCOc3cccc(F)c3)C2)no1 (stereo not given) | 9.91 |
| Cc1ccc(-c2nc(CN3CCOC(c4ccccc4)C3)cs2)o1 (stereo not given) | -8.11 |
| CN(CCCC#N)C1CCCN(Cc2noc(C3CC3)n2)C1 (stereo not given) | -14.5 |
| CN1CCN(CCCNC(=O)c2cc(Cl)c3c(c2)OCO3)CC1 | -16.7 |
| C[C@H]1CN(C(=O)c2cccnc2)C[C@@]12CCN(CCN1CCCC1)C2=O | -4.71 |
| CNc1nc2c(s1)C(=O)CN(C(=O)NCCc1ccccc1)C2 | -7.38 |
| CC(C)[C@H](NS(C)(=O)=O)C(=O)NCc1cc(-c2ccco2)n[nH]1 | -9.13 |
| CC(C)SCCn1ccc2[nH]c(=O)c(C#N)cc2c1=O | 3.18 |
| O=C1OC2(CCN(C(=O)C3NCCc4[nH]cnc43)CC2)c2ccccc21 (stereo not given) | -7.05 |
| COc1cccc([C@H]2CN(C(=O)c3cc(C)on3)C[C@@H]2N)c1 | 3.14 |
| Cc1nn(CCN2CCSCC2)cc1CNCc1ccccn1 | 2.28 |
| CCOCc1nc2c(c(N(C)Cc3nonc3C)n1)CCNCC2 | 6.7 |
| N#Cc1cccc(N2CCCC(CO)(Cc3ccccc3F)C2)n1 (stereo not given) | 1.54 |
| CC(C)(CN1CCC(Cc2ccc(CO)cc2)C1)N1CCOCC1 (stereo not given) | -2.71 |
| CCc1c(C)nn(CCNC(=O)c2csc(C)n2)c1C | -2.78 |
| CN(C)S(=O)(=O)N1CCOCC1CC(=O)NCCOc1ccccc1 (stereo not given) | 2.38 |
